In ChEMBL document CHEMBL4513216, “Probing the Open Global Health Chemical Diversity Library for Multistage-Active Starting Points for Next-Generation Antimalarials” (ACS Infect Dis, 2020):

test: Toxicity liver stage against HepG2, at 10uM; type: cell-based; parameters: test concentration 10 uM, cell line HepG2-A16-CD81EGFP; conditions: human, HepG2-A16-CD81EGFP cells; read-out: INHIBITION
Outline: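 Uninfected HepG2-A16-CD81EGFP cells, 3 × 10^3 per well, 1536-well, plated on prespotted compound at 10 μM final, parasite-free screening media added to match infected plates; puromycin 10 μM positive, DMSO 0.5% negative; run in parallel with 48 h PbLuc assay at 37 °C, 5% CO2; viability by CellTiter-Glo luminescence, normalized to controls.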

SMILES | cytotoxicity at 10 µM [%]
Cc1[nH]ncc1CCCNC(=O)Nc1ccc(S(C)(=O)=O)nc1 | -3.71
c1ccc(C2=NOC3(CCN(Cc4c[nH]c5ccccc45)CC3)C2)cc1 | 3.93
Cc1nnc(CN2CCCC2c2ccc3c(c2)OCCCO3)n1C (stereo unspecified) | 4.86
COC1COC2(CCN(Cc3ccc4ccccc4n3)CC2)C1 (stereo unspecified) | 5.05
COc1cccc(S(=O)(=O)NC2CNC(=O)C2)c1 (stereo unspecified) | -21.7
Cc1nc(N)sc1C(=O)N1CCCC(COc2ccc(F)cc2)C1 (stereo unspecified) | -143
Cc1ncc(CNC(=O)c2nn(C)c3c2CS(=O)(=O)CC3)s1 | -2.44
Cn1ncc(C(=O)O)c1C(=O)Nc1nc2ccccc2s1 | 7.9
Cc1occc(=O)c1OCc1noc(C(=O)NC2CCCC2)n1 | 0.618
CCc1ccc(C(=O)Nc2ccc(CC3CC(=O)NC3=O)cc2)cc1 (stereo unspecified) | -13.5
O=C(Nc1ccc(F)cc1)C1CSCN1 (stereo unspecified) | -2.76
COc1ccc(C(CO)NC(=O)Nc2cccc(C#N)c2)cc1 (stereo unspecified) | -17.9
COCC1CN(Cc2ccoc2)Cc2cn(CC3CCCC3)nc21 (stereo unspecified) | 4.32
CN1CCC(NC(=O)[C@H]2CC[C@@H]3[C@@H](CCN3c3ncccn3)O2)CC1 | 7.43
O=C(CN1CCOC1=O)N1CCC2(CCc3ccccc32)CC1 | -15.8
CCCc1nc(C(C)(C)NC(=O)C2CC(=O)N(CC3CC3)C2)no1 (stereo unspecified) | -3.61
CC(C)n1ncc2c1NC(=O)C(C#N)C21CCCCC1 (stereo unspecified) | -0.47
CC(NC(=O)c1ccc(=O)n(C)c1)c1ccc(OCC2CC2)c(F)c1 (stereo unspecified) | 9.8
c1ccc(-n2ccc(CN3CCOC(Cn4cncn4)C3)n2)cc1 (stereo unspecified) | 0.561
CN1C(=O)CC(c2ccccc2)C12CCN(CCO)CC2 (stereo unspecified) | 6.47
CS(=O)(=O)c1cccc(S(=O)(=O)NC(=O)c2cscn2)c1 | 1.33
CCN1CC2(CCC1=O)CCN(CCOc1ccc(F)cc1)CC2 | 4.19
O=C1CO[C@@H]2CN(C3CCOCC3)C[C@H]2N1Cc1cccc(F)c1 | -77

SMILES | cytotoxicity at 10 µM [%]
O=C(C1CCCC1)N1CCC2(CC1)COCCN2CC1CC1 | 5.01
COCCN(Cc1ccccn1)C(=O)c1ccc(=O)n(C)c1 | -16.8
O=C(C[S+]([O-])Cc1cccc(C(F)(F)F)c1)NC1CCCC1 (stereo unspecified) | 7.72
Cc1nc(COC[C@H]2CCC[C@]23CN(C2CCOC2)CCO3)cs1 (stereo partly specified) | -79.5
O=S(=O)(Cc1ccccc1CN1CC[C@H](CO)[C@H](O)C1)c1ccccc1 | -18.2
O=c1c2cccc(Cl)c2ncn1C1CCNC1 (stereo unspecified) | -41.2
CCCN1CCN(Cc2cc(Cl)cc(Cl)c2)[C@H]2CS(=O)(=O)C[C@H]21 | -2.45
O=C1CC[C@@H]2[C@@H](CCN2C(=O)C2CCOCC2)N1CC1CC1 | 10.9
O=C(CN1CCN(C(=O)c2ccccc2)CC1)Nc1ccc(Br)cn1 | 14.1
COc1cccc(NC(=O)N(CCC(F)(F)F)C[C@H](O)CO)c1 | -9.48
Cn1cc(C(=O)N2CCCC(c3cc(O)n(C)n3)C2)cn1 (stereo unspecified) | -21.6
O=C(NCc1ccccn1)c1cnc(C2CCCN2)cn1 (stereo unspecified) | 3.62
Cc1cnn(C2CN(Cc3nc(-c4ccco4)no3)C2)c1 | -14.6
CCNc1ncc(CN2C[C@H](C3CC3)[C@@H](N)C2)cn1 | -40
CCn1nccc1S(=O)(=O)N1CCC2(CCCN(C(C)C)C2=O)C1 (stereo unspecified) | -10.9
CC(=O)N[C@H]1CN(S(=O)(=O)N(C)Cc2ccccc2)C[C@@H]1C1CC1 | -144
CCc1cccc(OC2CN(C(=O)[C@@H](N)[C@@H](C)O)C2)c1 | -3.92
Cc1cnn(CCNCc2nc(COc3ccc(F)cc3)no2)c1 | -5.61
CN1CCc2nc(C3CCCN(C(=O)CC4CCCCC4)C3)ncc2C1 (stereo unspecified) | -8.36
O=C(NCCCNC(=O)c1cccc(O)c1)Nc1ccc(F)cc1F | -11
CC(C)(C)C(=O)N1C[C@H](c2ccsc2)[C@H]2CN(Cc3cccs3)CC[C@H]21 | 12.7
Cc1cnc2c(c1NCc1cccnc1)c(=O)n(C)c(=O)n2C | -2.02
Cn1nc(C2CCNC2)c2c(C(=O)NC3CC3)cc(C3CC3)nc21 (stereo unspecified) | 13.9

SMILES | cytotoxicity at 10 µM [%]
Cc1cccc(C(=O)N2CCC3(CC2)CC(c2cnn(C)c2)CO3)c1 (stereo unspecified) | -78.7
Cc1nc(CCNC(=O)C(N)c2c(C)n[nH]c2C)sc1C (stereo unspecified) | 2.08
CCC(=O)N1CCN(Cc2cc(-c3ccncc3)nn2C)CC1 | 4.24
CC(=O)Nc1ccc(/C=C/c2ncc(C(=O)O)s2)cc1 | -3.54
Cc1ccc(N2CCC3(CC2)CCN(C2CCOC2)CC3)nn1 (stereo unspecified) | 7.67
O=C(NCCc1[nH]nc2c1CCCC2)C1CCCN(Cc2ccco2)C1 (stereo unspecified) | 2.72
c1cc(CN2CCCC(c3noc(C4CC4)n3)C2)no1 (stereo unspecified) | -7.57
O=C(NCCc1ccccc1Cl)NCC1(O)CCSC1 (stereo unspecified) | -6.17
Cc1cnc2n(c1=O)C(CC(=O)NCc1ccco1)CS2 (stereo unspecified) | -5.52
Cc1nn(CC(C)C)c(N(C)C)c1CNCc1cc2ccccc2[nH]1 | -2.77
CNS(=O)(=O)c1ccc(CNC(=O)N(C)CC(O)COC)cc1 (stereo unspecified) | -1.22
Cc1ccc(NC(=O)N2CCCC(O)C2)c(Br)c1 (stereo unspecified) | 7.72
CN(C)C(=O)c1cccc(CNc2ccc(C#N)cn2)c1 | -4.73
O=C(NCCOc1ccccc1)C1NCCc2[nH]cnc21 (stereo unspecified) | 8.01
CC(C)OCCCNC(=O)CC1(Cn2cnnn2)CCCCC1 | 9.18
CC(=O)c1cccc(OCCCC(=O)N(C)Cc2cnn(C)c2)c1 | -3.05
COc1ccc(F)cc1NC(=O)NCC1(C)COC1 | 6.26
Cc1cc(C)n(CC(=O)NCc2ccccn2)n1 | 3.86
Cc1cc2n(n1)CC(CNCc1cc(C)on1)CN2 (stereo unspecified) | -7.93
Cc1cc(C2CCCN(Cc3nc(Cc4ccccc4)no3)C2)n[nH]1 (stereo unspecified) | 3.82
Cc1cc(NC(=O)N2CCN(C)CC2C)n(C(C)(C)C)n1 (stereo unspecified) | 6.3
CC(C)(C)Cc1nnc(NCc2ccsc2)o1 | -5.36
O=C(NCCN1CCOCC1)c1nc2ccccc2c(=O)[nH]1 | 11.3

SMILES | cytotoxicity at 10 µM [%]
Brc1ccc(C2(NCc3noc(C4CC4)n3)CCC2)cc1 | 13.3
CC(Cc1cccc(F)c1)C(=O)NS(=O)(=O)c1ccc(F)cc1 (stereo unspecified) | 5.58
CN1CSC[C@H]1C(=O)N1CCN(Cc2cccc(F)c2)CC1 | -6.92
Cc1ccc(=O)n(CC2(O)CCN(Cc3c(F)cccc3F)CC2)n1 | -17.6
Cn1ccnc1CN1CCCN(C(=O)COC2CCCCC2)CC1 | -23.9
COc1cccc(C(=O)NCC(O)c2cccs2)c1 (stereo unspecified) | -22.4
Cc1nc(C)n(CC2CCCCN2CC(=O)NC(C2CC2)C2CC2)n1 (stereo unspecified) | -8.61
CC(O)CN1CCN(C(=O)c2ccc(Cn3cccn3)cc2)CC1 (stereo unspecified) | -1.45
c1coc(CN2CCn3c(nc4ccccc43)C2)c1 | 21.8
COC(=O)[C@]12CNC[C@H]1CN(Cc1nc(C)c[nH]1)C2 | 6.01
CN(CCc1ccccn1)C(=O)C(O)c1ccc(Br)cc1 (stereo unspecified) | -0.779
Cn1nc2c(cc1=O)CN(Cc1nc(-c3ccco3)no1)CC2 | 1.22
Cc1noc(C2CCN(Cc3cc(=O)n(C)c(=O)n3C)CC2)n1 | -2.57
O=C(Nc1ccc(-n2ccc(C(=O)O)n2)cc1)c1ccccc1 | -139
CCC(NC(=O)c1ccc(OC)nn1)c1nc(C(F)(F)F)cs1 (stereo unspecified) | -3.41
CCn1ccnc1CN1CCN(c2ncnc3ccsc23)CC1 | 5.39
c1ccc(-n2ccc(CNC3CCc4ncnn4C3)n2)cc1 (stereo unspecified) | -2.57
COC(=O)CN(C)Cc1cc(Br)cs1 | -2.45
CCOCC1CN(S(=O)(=O)C2CC2)Cc2nn(C)cc21 (stereo unspecified) | -112
Cc1cccc(CN2CCc3ncnc(-c4ccsc4)c3CC2)n1 | -78.2
COCCCN1CC2(CCCN(c3ncnc4[nH]cnc34)C2)CCC1=O (stereo unspecified) | -2.95
CC(=O)NCCn1ccc(-c2ccccn2)n1 | 7.38
CN1C(=O)CCCC12CCCN(Cc1nccs1)C2 (stereo unspecified) | 11.4

SMILES | cytotoxicity at 10 µM [%]
O=C(NC1CCC1)[C@@H]1CCO[C@@H]2CCN(C3CCCC3)C[C@H]21 | 9.05
COc1cccc(OCC2CCCN(Cc3ccncc3)C2)c1 (stereo unspecified) | -7.66
CS(=O)(=O)N1CCCC12CCCN(C(=O)c1ccnnc1)C2 (stereo unspecified) | -143
CCc1ccccc1CN1CCN(Cc2ncc[nH]2)[C@H]2CS(=O)(=O)C[C@H]21 | 2.03
CC(C)(CNC(=O)C1(c2cccc(Br)c2)CCOCC1)C(=O)O | 2.9
CCc1c(C)[nH]c(C2(N)CCCCC2)nc1=O | -3.47
COc1cccc(-c2cc(NCc3nccn3C)n(C)n2)c1 | 0.684
CC1(C)COCCN1C(=O)Cc1csc(Cc2ccccn2)n1 | 3.31
CN(C)c1ncccc1CNS(=O)(=O)c1ccc(F)cc1F | -3
COc1ncnc(N)c1CNCC(C)SC (stereo unspecified) | -0.554
CCc1nnsc1C(=O)N1CCCN(Cc2ccc(C)cc2)CC1 | -4.28
N#Cc1ccccc1C(=O)NCCC1CN(Cc2ccco2)CCO1 (stereo unspecified) | -7.25
c1ccc(CN2C[C@@H]3COC[C@]3(COCC3CCOCC3)C2)nc1 | -0.326
Cc1ccc(NC2CCN(C(=O)Cc3c(C)noc3C)CC2)nn1 | -8.13
O=C(c1ccnnc1)N1CCC2(CC1)CC(N1CCOCC1)C2 | 6.97
CC(NC(=O)NCC1(c2ccc(Cl)cc2)CC1)c1nncn1C (stereo unspecified) | -3.25
Cc1ncsc1C(=O)N1CCn2nc(CN3CCSCC3)cc2C1 | -51
Cn1cc(C(=O)NC[C@@H]2OC[C@H]3CN(S(C)(=O)=O)CC[C@H]32)cn1 | -9.12
Cc1cc(CC(=O)NCC(O)COc2ccc(F)c(F)c2)n[nH]1 (stereo unspecified) | -7.66
